pIC50: −log10 of the molar value.
Assays:
[1] = target: T1, Cytochrome P450 11B1, mitochondrial (Homo sapiens, UniProt P15538); test: Inhibition of human CYP11B1 expressed in human renal leiomyoblastoma cells harboring FDXR/FDX using 1-deoxycortisol as substrate by HTRF assay; type: ADME, cell-based
T1 sequence (P15538 whole entry): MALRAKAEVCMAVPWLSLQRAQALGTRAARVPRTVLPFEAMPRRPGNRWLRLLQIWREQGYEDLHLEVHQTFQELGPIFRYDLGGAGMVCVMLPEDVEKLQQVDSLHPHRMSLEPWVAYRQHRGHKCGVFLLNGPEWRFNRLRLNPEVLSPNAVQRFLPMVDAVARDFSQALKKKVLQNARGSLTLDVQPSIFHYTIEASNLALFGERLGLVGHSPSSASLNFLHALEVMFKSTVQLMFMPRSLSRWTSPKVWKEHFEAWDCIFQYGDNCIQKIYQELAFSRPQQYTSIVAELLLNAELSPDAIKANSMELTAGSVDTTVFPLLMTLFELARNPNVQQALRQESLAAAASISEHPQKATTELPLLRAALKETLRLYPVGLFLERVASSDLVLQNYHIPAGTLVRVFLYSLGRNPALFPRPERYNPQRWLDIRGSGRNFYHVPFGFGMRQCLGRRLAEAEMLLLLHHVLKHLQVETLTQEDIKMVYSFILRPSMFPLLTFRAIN
How it was run: (§1)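 Cells with endogenous FDXR/FDX and no detectable CYP11B activity, stably transfected (CMV promoter, neomycin selection, G-418 400 µg/mL) with CYP11B1 or CYP11B2 of the named species. Assayed in DMEM/F12 with 2.5% charcoal-treated FCS. Substrate 1 µM 11-deoxycorticosterone (B2) or 11-deoxycortisol (B1), 16 hr. Aldosterone or cortisol in supernatant measured by HTRF. IC50 from 4-parameter MMF fit; selectivity factor is the B1/B2 IC50 ratio.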

[2] = Selectivity ratio of IC50 for human CYP11B1 expressed in human renal leiomyoblastoma cells harboring FDXR/FDX to IC50 for human CYP11B2 expressed in human renal leiomyoblastoma cells harboring FDXR/FDX; type: cell-based; how it was run: as §1
[3] = Intrinsic clearance in human liver microsomes preincubated for 10 mins followed by NADPH regenerating system addition and measured up to 30 mins by LC/MS-MS analysis; type: ADME, Microsome; details: read-out: CLH
How it was run: (§2)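 Liver microsomes at 0.5 mg protein/mL in 100 mM potassium phosphate, pH 7.4. Compound preincubated 10 min at 37 °C. Intrinsic clearance scaled using the well-stirred liver model.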

[4] = target: T2, Cytochrome P450 11B2, mitochondrial (Homo sapiens, UniProt P19099); test: Inhibition of human CYP11B2 expressed in human renal leiomyoblastoma cells harboring FDXR/FDX using 1-deoxycorticosterone as substrate by HTRF assay; type: cell-based; how it was run: as §1
T2 sequence (P19099 whole entry): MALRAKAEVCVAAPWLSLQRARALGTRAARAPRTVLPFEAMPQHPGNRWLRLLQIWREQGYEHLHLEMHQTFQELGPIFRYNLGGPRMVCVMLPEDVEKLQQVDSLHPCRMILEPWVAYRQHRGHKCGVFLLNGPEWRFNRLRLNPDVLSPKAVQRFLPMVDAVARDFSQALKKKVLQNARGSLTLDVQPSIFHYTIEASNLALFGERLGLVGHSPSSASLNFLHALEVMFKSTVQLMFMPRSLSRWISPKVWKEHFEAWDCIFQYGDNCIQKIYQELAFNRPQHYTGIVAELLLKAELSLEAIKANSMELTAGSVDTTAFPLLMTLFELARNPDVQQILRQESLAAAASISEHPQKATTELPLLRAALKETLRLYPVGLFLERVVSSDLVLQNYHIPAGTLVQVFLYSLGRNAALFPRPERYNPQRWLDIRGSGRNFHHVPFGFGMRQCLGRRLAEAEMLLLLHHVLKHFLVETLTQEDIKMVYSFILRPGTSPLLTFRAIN

[5] = Intrinsic clearance in mouse liver microsomes preincubated for 10 mins followed by NADPH regenerating system addition and measured up to 30 mins by LC/MS-MS analysis; type: ADME, Microsome; how it was run: as §2

SMILES: O=C1c2ccc(Cl)cc2C(C2CC2)N1c1cccnc1 (configuration not stated)
- pIC50 [1]: 4.49
- Ratio IC50 [2]: 202
- predicted hepatic clearance [3]: 9.4 mL/min/kg
- pIC50 [4]: 6.79

SMILES: Cc1ccncc1C(=O)N1CC2(C1)CN(c1cncc(N3C(=O)c4ccc(Cl)cc4C3(C)C)c1)C2
- Ratio IC50 [2]: 1870
- pIC50 [4]: 7.85

SMILES: O=C1c2ccc(Cl)cc2C2(CC2)N1c1cccnc1
- pIC50 [1]: 5.35
- Ratio IC50 [2]: 37
- predicted hepatic clearance [3]: 3.5 mL/min/kg
- pIC50 [4]: 6.92

SMILES: O=C1c2ccc(Cl)cc2C(Cc2ccccc2)N1c1cccnc1 (configuration not stated)
- pIC50 [1]: 6.67
- Ratio IC50 [2]: 0.2
- pIC50 [4]: 5.97

SMILES: O=C(Nc1cccnc1)c1ccc(Cl)cc1F
- pIC50 [1]: < 5.52
- Ratio IC50 [2]: > 10
- pIC50 [4]: 6.53

SMILES: CCC(=O)NCc1cncc(N2C(=O)c3ccc(Cl)cc3C2(C)C)c1
- Ratio IC50 [2]: 28
- pIC50 [4]: 6.55

SMILES: CC(=O)N[C@H]1CCCc2c1cncc2N1Cc2cc(Cl)ccc2C1=O
- pIC50 [1]: 4.40
- Ratio IC50 [2]: 8
- pIC50 [4]: 5.29

SMILES: CC(=O)N[C@@H]1CCCc2c1cncc2N1C(=O)c2ccc(Cl)cc2[C@@H]1C
- pIC50 [1]: 7.09
- predicted hepatic clearance (CLH) [5]: < 20.2 mL/min/kg
- Ratio IC50 [2]: 20
- predicted hepatic clearance [3]: < 3.5 mL/min/kg
- pIC50 [4]: 8.40

SMILES: CCC1c2cc(Cl)ccc2C(=O)N1c1cccnc1 (configuration not stated)
- pIC50 [1]: 5.48
- predicted hepatic clearance (CLH) [5]: 65.9 mL/min/kg
- Ratio IC50 [2]: 28
- predicted hepatic clearance [3]: 6.6 mL/min/kg
- pIC50 [4]: 6.92

SMILES: CCC(=O)N[C@@H]1CCCc2c1cncc2N1C(=O)c2ccc(Cl)cc2[C@@H]1C
- pIC50 [1]: 6.38
- predicted hepatic clearance (CLH) [5]: < 20.2 mL/min/kg
- Ratio IC50 [2]: 69
- predicted hepatic clearance [3]: < 3.5 mL/min/kg
- pIC50 [4]: 8.22

SMILES: Cc1ccc(C(=O)Nc2cccnc2)cc1
- pIC50 [1]: < 5.52
- pIC50 [4]: < 5.52

SMILES: CN(C(=O)c1ccc(Cl)cc1F)c1cccnc1
- pIC50 [1]: < 5.52
- pIC50 [4]: < 5.52

SMILES: CCC(=O)N[C@@H]1CCCc2c1cncc2N1C(=O)c2ccc(Cl)cc2[C@H]1CC
- pIC50 [1]: 4.99
- predicted hepatic clearance (CLH) [5]: 44.9 mL/min/kg
- Ratio IC50 [2]: 114
- predicted hepatic clearance [3]: < 3.5 mL/min/kg
- pIC50 [4]: 7.05

SMILES: N#Cc1ccc(C(=O)Nc2cccnc2)cc1
- pIC50 [1]: < 5.52
- Ratio IC50 [2]: > 7
- pIC50 [4]: 6.34

SMILES: Cc1cc(Cl)ccc1C(=O)Nc1cccnc1
- pIC50 [1]: < 5.52
- Ratio IC50 [2]: > 11
- pIC50 [4]: 6.56

SMILES: CCC(=O)N[C@@H]1CCCc2c1cncc2N1C(=O)c2ccc(Cl)cc2[C@H]1C
- pIC50 [1]: 5.03
- predicted hepatic clearance (CLH) [5]: 45.6 mL/min/kg
- Ratio IC50 [2]: 143
- predicted hepatic clearance [3]: < 3.5 mL/min/kg
- pIC50 [4]: 7.18

SMILES: CC(=O)N[C@@H]1CCCc2c1cncc2N1Cc2cc(Cl)ccc2C1=O
- pIC50 [1]: 5.63
- predicted hepatic clearance (CLH) [5]: < 20.2 mL/min/kg
- Ratio IC50 [2]: 53
- predicted hepatic clearance [3]: < 3.5 mL/min/kg
- pIC50 [4]: 7.36

SMILES: CC(=O)N[C@@H]1CCCc2c1cncc2N1C(=O)c2ccc(Cl)cc2[C@@H]1C1CC1
- pIC50 [1]: < 4.52
- Ratio IC50 [2]: > 85
- pIC50 [4]: 6.45

SMILES: CC(=O)N[C@@H]1CCCc2c1cncc2N1C(=O)c2ccc(Cl)cc2[C@H]1C
- pIC50 [1]: 5.29
- predicted hepatic clearance (CLH) [5]: 43.5 mL/min/kg
- Ratio IC50 [2]: 40
- predicted hepatic clearance [3]: < 3.5 mL/min/kg
- pIC50 [4]: 6.89

SMILES: CC1c2cc(Cl)ccc2C(=O)N1c1cccnc1 (configuration not stated)
- pIC50 [1]: 5.90
- predicted hepatic clearance (CLH) [5]: 66.5 mL/min/kg
- Ratio IC50 [2]: 10
- predicted hepatic clearance [3]: 12.2 mL/min/kg
- pIC50 [4]: 6.91

SMILES: O=C1c2ccccc2CN1c1cccnc1
- pIC50 [1]: < 5.52
- Ratio IC50 [2]: > 3
- pIC50 [4]: 5.95

SMILES: O=C1c2cc(F)c(Cl)cc2CCN1c1cccnc1
- pIC50 [1]: 5.45
- predicted hepatic clearance (CLH) [5]: 30.9 mL/min/kg
- Ratio IC50 [2]: 34
- predicted hepatic clearance [3]: < 3.5 mL/min/kg
- pIC50 [4]: 6.98

SMILES: O=C(Nc1cccnc1)c1ccc(Cl)cc1
- pIC50 [1]: < 5.52
- Ratio IC50 [2]: > 7
- pIC50 [4]: 6.38

SMILES: CC1(C)c2cc(Cl)ccc2C(=O)N1c1cccnc1
- pIC50 [1]: 5.37
- predicted hepatic clearance (CLH) [5]: 25 mL/min/kg
- Ratio IC50 [2]: 40
- predicted hepatic clearance [3]: < 3.5 mL/min/kg
- pIC50 [4]: 6.97

SMILES: Cc1cc(Cl)ccc1C(=O)N(C)c1cccnc1
- pIC50 [1]: < 5.52
- pIC50 [4]: < 5.52

SMILES: CS(=O)(=O)N[C@@H]1CCCc2c1cncc2N1Cc2cc(Cl)ccc2C1=O
- pIC50 [1]: 5.03
- predicted hepatic clearance (CLH) [5]: < 20.2 mL/min/kg
- Ratio IC50 [2]: 9
- predicted hepatic clearance [3]: < 3.5 mL/min/kg
- pIC50 [4]: 6.00

SMILES: CCC(=O)N[C@@H]1CCCc2c1cncc2N1C(=O)c2ccc(Cl)cc2[C@@H]1CC
- pIC50 [1]: 6.46
- predicted hepatic clearance (CLH) [5]: < 20.2 mL/min/kg
- Ratio IC50 [2]: 29
- predicted hepatic clearance [3]: < 3.5 mL/min/kg
- pIC50 [4]: 7.92

SMILES: CN(C(=O)c1ccc(C#N)cc1)c1cccnc1
- pIC50 [1]: < 5.52
- pIC50 [4]: < 5.52

SMILES: CC[C@@H]1c2cc(Cl)ccc2C(=O)N1c1cncc2c1CCC[C@H]2NC(C)=O
- pIC50 [1]: 6.48
- predicted hepatic clearance (CLH) [5]: < 20.2 mL/min/kg
- Ratio IC50 [2]: 48
- predicted hepatic clearance [3]: < 3.5 mL/min/kg
- pIC50 [4]: 8.15

SMILES: CCS(=O)(=O)N[C@@H]1CCCc2c1cncc2N1Cc2cc(Cl)ccc2C1=O
- pIC50 [1]: 5.75
- predicted hepatic clearance (CLH) [5]: 27 mL/min/kg
- Ratio IC50 [2]: 45
- predicted hepatic clearance [3]: < 3.5 mL/min/kg
- pIC50 [4]: 7.40

SMILES: CC(=O)N[C@@H]1CCCc2c1cncc2N1C(=O)c2ccc(Cl)cc2[C@H]1C1CC1
- pIC50 [1]: 4.64
- Ratio IC50 [2]: 228
- pIC50 [4]: 7.00

SMILES: CCS(=O)(=O)NCc1cncc(N2C(=O)c3ccc(Cl)cc3C2(C)C)c1
- Ratio IC50 [2]: 31
- pIC50 [4]: 7.04

SMILES: O=C(Nc1cccnc1)c1ccccc1Cl
- pIC50 [1]: < 5.52
- Ratio IC50 [2]: > 3
- pIC50 [4]: 6.01

SMILES: CC[C@H]1c2cc(Cl)ccc2C(=O)N1c1cncc2c1CCC[C@H]2NC(C)=O
- pIC50 [1]: 5.44
- predicted hepatic clearance (CLH) [5]: < 20.2 mL/min/kg
- Ratio IC50 [2]: 37
- predicted hepatic clearance [3]: < 3.5 mL/min/kg
- pIC50 [4]: 7.01
